Test results from ChEMBL document CHEMBL3425469, “Discovery of imidazo[2,1-b]thiazole HCV NS4B inhibitors exhibiting synergistic effect with other direct-acting antiviral agents” (J Med Chem, 2015).

Legend:
Hepatitis C virus [1] = assay: Antiviral activity against Hepatitis C virus genotype 1b Con 1 infected in human HuH7 cells at 160 nM after 72 hrs by luciferase assay in presence of 60 nM sofobuvir; format: functional, Hepacivirus hominis, Huh-7
Outline: (§1)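 Stable Con1 GT1b bicistronic luciferase replicon in Huh-7 cells, 8000 cells/well. Test compound and a marketed DAA or clemizole added alone or together at varied concentrations, 0.5% DMSO final. 72 h at 37°C, then luciferase read with Bright-Glo. Inhibition expressed as % of untreated control, with cytotoxicity run in parallel. CI and DRI derived by the Chou–Talalay median-effect method.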

Hepatitis C virus [2] = assay: Antiviral activity against Hepatitis C virus genotype 1b Con 1 infected in human HuH7 cells at 10 nM after 72 hrs by luciferase assay in presence of 15 uM clemizole; format: functional, Hepacivirus hominis, Huh-7; outline: as §1
Hepatitis C virus [3] = assay: Antiviral activity against Hepatitis C virus genotype 1b Con 1 infected in human HuH7 cells at 5 nM after 72 hrs by luciferase assay in presence of 15 uM clemizole; format: functional, Hepacivirus hominis, Huh-7
Outline: (§2)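 Huh-7 cells stably carrying a GT1b Con1 bicistronic luciferase replicon, seeded at 8000 cells/well. The test compound and the partner DAA are dosed orthogonally at various concentrations, final 0.5% DMSO, then incubated 72 h at 37°C. Bright-Glo luciferase read-out gives replicon inhibition as % of untreated control. Cytotoxicity is checked in parallel by CellTiter-Fluor. CI and DRI are derived by the Chou–Talalay median-effect method.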

Hepatitis C virus [4] = assay: Antiviral activity against Hepatitis C virus genotype 1b Con 1 infected in human HuH7 cells at 80 nM after 72 hrs by luciferase assay in presence of 0.16 nM daclatasvir; format: functional, Hepacivirus hominis, Huh-7; outline: as §2
Hepatitis C virus [5] = assay: Antiviral activity against Hepatitis C virus genotype 1b Con 1 infected in human HuH7 cells at 5 nM after 72 hrs by luciferase assay in presence of 7.5 uM clemizole; format: functional, Hepacivirus hominis, Huh-7; outline: as §2
Hepatitis C virus [6] = assay: Antiviral activity against Hepatitis C virus genotype 1b Con 1 infected in human HuH7 cells at 20 nM after 72 hrs by luciferase assay in presence of 30 nM sofobuvir; format: functional, Hepacivirus hominis, Huh-7; outline: as §2
Hepatitis C virus [7] = assay: Antiviral activity against Hepatitis C virus genotype 1b Con 1 infected in human HuH7 cells at 5 nM after 72 hrs by luciferase assay in presence of 12 nM simeprevir; format: functional, Hepacivirus hominis, Huh-7; outline: as §2
Hepatitis C virus [8] = assay: Antiviral activity against Hepatitis C virus genotype 1b Con 1 infected in human HuH7 cells at 5 nM after 72 hrs by luciferase assay in presence of 12.5 uM clemizole; format: functional, Hepacivirus hominis, Huh-7; outline: as §2
Hepatitis C virus [9] = assay: Antiviral activity against Hepatitis C virus genotype 1b Con 1 infected in human HuH7 cells at 10 nM after 72 hrs by luciferase assay in presence of 0.02 nM daclatasvir; format: functional, Hepacivirus hominis, Huh-7; outline: as §1
Hepatitis C virus [10] = assay: Antiviral activity against Hepatitis C virus genotype 1b Con 1 infected in human HuH7 cells at 10 nM after 72 hrs by luciferase assay in presence of 0.08 nM daclatasvir; format: functional, Hepacivirus hominis, Huh-7; outline: as §1
Hepatitis C virus [11] = assay: Antiviral activity against Hepatitis C virus genotype 1b Con 1 infected in human HuH7 cells at 2.5 nM after 72 hrs by luciferase assay in presence of 0.08 nM daclatasvir; format: functional, Hepacivirus hominis, Huh-7; outline: as §1
Hepatitis C virus [12] = assay: Antiviral activity against Hepatitis C virus genotype 1b Con 1 infected in human HuH7 cells at 10 nM after 72 hrs by luciferase assay in presence of 30 nM sofobuvir; format: functional, Hepacivirus hominis, Huh-7; outline: as §1
Hepatitis C virus [13] = assay: Antiviral activity against Hepatitis C virus genotype 1b Con 1 infected in human HuH7 cells at 5 nM after 72 hrs by luciferase assay in presence of 0.16 nM daclatasvir; format: functional, Hepacivirus hominis, Huh-7; outline: as §2
Hepatitis C virus [14] = assay: Antiviral activity against Hepatitis C virus genotype 1b Con 1 infected in human HuH7 cells at 5 nM after 72 hrs by luciferase assay in presence of 0.04 nM daclatasvir; format: functional, Hepacivirus hominis, Huh-7; outline: as §2
Hepatitis C virus [15] = assay: Antiviral activity against Hepatitis C virus genotype 1b harboring H3R NS4B mutation transfected in human HuH7 cells after 72 hrs by luciferase assay; format: functional, cell-based, Hepacivirus hominis; conditions: Huh-7, 72 h
Outline: (§3)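 Huh-7 cells were transiently electroporated with genotype 1b replicon RNA carrying the specified mutation and plated at 10000 cells/well. Compounds were added at 0.5% DMSO final for 72 h at 37°C. Read-out was Bright-Glo luciferase. EC50 is the mean of two independent runs within 2-fold of each other. A reference drug EC50 was measured alongside each mutant replicon to validate it.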

Hepatitis C virus [16] = assay: Antiviral activity against Hepatitis C virus genotype 1b Con 1 infected in human HuH7 cells at 5 nM after 72 hrs by luciferase assay in presence of 24 nM simeprevir; format: functional, Hepacivirus hominis, Huh-7; outline: as §2
Hepatitis C virus [17] = assay: Antiviral activity against Hepatitis C virus genotype 1b Con 1 infected in human HuH7 cells at 10 nM after 72 hrs by luciferase assay in presence of 5 uM clemizole; format: functional, Hepacivirus hominis, Huh-7; outline: as §1
Hepatitis C virus [18] = assay: Antiviral activity against Hepatitis C virus genotype 1b Con 1 infected in human HuH7 cells at 2.5 nM after 72 hrs by luciferase assay in presence of 0.02 nM daclatasvir; format: functional, Hepacivirus hominis, Huh-7; outline: as §1
Hepatitis C virus [19] = assay: Antiviral activity against Hepatitis C virus genotype 1b Con 1 infected in human HuH7 cells at 160 nM after 72 hrs by luciferase assay in presence of 17.5 uM clemizole; format: functional, Hepacivirus hominis, Huh-7; outline: as §1
Hepatitis C virus [20] = assay: Antiviral activity against Hepatitis C virus genotype 1b Con 1 infected in human HuH7 cells at 160 nM after 72 hrs by luciferase assay in presence of 0.04 nM daclatasvir; format: functional, Hepacivirus hominis, Huh-7; outline: as §1
Hepatitis C virus [21] = assay: Antiviral activity against Hepatitis C virus genotype 1b Con 1 infected in human HuH7 cells at 40 nM after 72 hrs by luciferase assay in presence of 240 nM sofobuvir; format: functional, Hepacivirus hominis, Huh-7; outline: as §2
Hepatitis C virus [22] = assay: Antiviral activity against Hepatitis C virus genotype 1b harboring F98C mutation transfected in human HuH7 cells after 72 hrs by luciferase assay; format: functional, cell-based, Hepacivirus hominis; conditions: Huh-7, 72 h; outline: as §3
Hepatitis C virus [23] = assay: Antiviral activity against Hepatitis C virus genotype 1b Con 1 infected in human HuH7 cells at 160 nM after 72 hrs by luciferase assay in presence of 24 nM simeprevir; format: functional, Hepacivirus hominis, Huh-7; outline: as §1
Hepatitis C virus [24] = assay: Antiviral activity against Hepatitis C virus genotype 1b Con 1 infected in human HuH7 cells at 20 nM after 72 hrs by luciferase assay in presence of 6 nM simeprevir; format: functional, Hepacivirus hominis, Huh-7; outline: as §2
Hepatitis C virus [25] = assay: Antiviral activity against Hepatitis C virus genotype 1b Con 1 infected in human HuH7 cells at 20 nM after 72 hrs by luciferase assay in presence of 12 nM simeprevir; format: functional, Hepacivirus hominis, Huh-7; outline: as §1
Hepatitis C virus [26] = assay: Antiviral activity against Hepatitis C virus genotype 1b harboring S282T NS5B (active site) mutation transfected in human HuH7 cells after 72 hrs by luciferase assay; format: functional, cell-based, Hepacivirus hominis; conditions: Huh-7, 72 h; outline: as §3
Hepatitis C virus [27] = assay: Antiviral activity against Hepatitis C virus genotype 1b Con 1 infected in human HuH7 cells at 20 nM after 72 hrs by luciferase assay in presence of 3 nM simeprevir; format: functional, Hepacivirus hominis, Huh-7; outline: as §2
Hepatitis C virus [28] = assay: Antiviral activity against Hepatitis C virus genotype 1b Con 1 infected in human HuH7 cells at 160 nM after 72 hrs by luciferase assay in presence of 7.5 uM clemizole; format: functional, Hepacivirus hominis, Huh-7; outline: as §1
Hepatitis C virus [29] = assay: Antiviral activity against Hepatitis C virus genotype 1b Con 1 infected in human HuH7 cells at 2.5 nM after 72 hrs by luciferase assay in presence of 24 nM simeprevir; format: functional, Hepacivirus hominis, Huh-7; outline: as §1
Hepatitis C virus [30] = assay: Antiviral activity against Hepatitis C virus genotype 1b Con 1 infected in human HuH7 cells at 40 nM after 72 hrs by luciferase assay in presence of 12 nM simeprevir; format: functional, Hepacivirus hominis, Huh-7; outline: as §2

In the case of `O=C(c1nc2scc(C3CC3)n2c1Cl)N1CCN(C2CCCC2)C(=O)C1`, the CI (Hepatitis C virus [1]) is reported as 0.58, the CI (Hepatitis C virus [2]) is reported as 1.05 and the CI (Hepatitis C virus [3]) is reported as 0.99. For the same compound, the CI (Hepatitis C virus [4]) was 0.73, the CI (Hepatitis C virus [5]) was 0.6 and the CI (Hepatitis C virus [6]) was 0.83. It also gave a CI (Hepatitis C virus [7]) of 0.75, a CI (Hepatitis C virus [8]) of 0.71 and a CI (Hepatitis C virus [9]) of 1.14. The CI (Hepatitis C virus [10]) was 0.69, the CI (Hepatitis C virus [11]) was 0.66 and the CI (Hepatitis C virus [12]) was 0.69. It also gave a CI (Hepatitis C virus [13]) of 0.88, a CI (Hepatitis C virus [14]) of 0.89 and an EC50 (Hepatitis C virus [15]) of 1.1 µM. For the same compound, the CI (Hepatitis C virus [16]) was 1.31, the CI (Hepatitis C virus [17]) was 0.82 and the CI (Hepatitis C virus [18]) was 1.2. For the same compound, the CI (Hepatitis C virus [19]) was 1.74, the CI (Hepatitis C virus [20]) was 0.42 and the CI (Hepatitis C virus [21]) was 0.41. For the same compound, the EC50 (Hepatitis C virus [22]) was 27.1 µM, the CI (Hepatitis C virus [23]) was 0.87 and the CI (Hepatitis C virus [24]) was 0.48. For the same compound, the CI (Hepatitis C virus [25]) was 0.64, the EC50 (Hepatitis C virus [26]) was 0.015 µM and the CI (Hepatitis C virus [27]) was 0.94. For the same compound, the CI (Hepatitis C virus [28]) was 1.17, the CI (Hepatitis C virus [29]) was 1.31 and the CI (Hepatitis C virus [30]) was 0.62.
